The list is not random: actives were taken first. Their share in the collection is about 3.7%.
ERAP1 inh – blocks human ERAP1 aminopeptidase activity | Q9NZ08 | recombinant ERAP1, Leu-AMC fluorescence, 60 min | inhibition, % at 10.7 µM | 0.15% of 340,000 active | AID 652197;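 active = mean replicate inhibition of at least 30%, or all replicates individually reaching that 30% level; inactive = mean below 30% and not every replicate reaching it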;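 also: 0% = neutral control wells and 100% = L-leucinethiol positive control wells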
E-selectin induc – induces E-selectin expression in human endothelial cells. P16581. HUVEC E-selectin immunofluorescence imaging; normalized: neutral wells 0, TNF-alpha wells 100. activation, % at 7.58 µM. 0.37% of 260,000 active;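 active = mean E-selectin-positive cell signal at least 10% of the positive control, reached in at least 60% of replicates, without over 20% cell loss; inconclusive = no rule given, readout overlaps actives, possibly toxicity-flagged; inactive = the rest, including those meeting only one limit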
Target sequence (P16581 whole entry, looked up): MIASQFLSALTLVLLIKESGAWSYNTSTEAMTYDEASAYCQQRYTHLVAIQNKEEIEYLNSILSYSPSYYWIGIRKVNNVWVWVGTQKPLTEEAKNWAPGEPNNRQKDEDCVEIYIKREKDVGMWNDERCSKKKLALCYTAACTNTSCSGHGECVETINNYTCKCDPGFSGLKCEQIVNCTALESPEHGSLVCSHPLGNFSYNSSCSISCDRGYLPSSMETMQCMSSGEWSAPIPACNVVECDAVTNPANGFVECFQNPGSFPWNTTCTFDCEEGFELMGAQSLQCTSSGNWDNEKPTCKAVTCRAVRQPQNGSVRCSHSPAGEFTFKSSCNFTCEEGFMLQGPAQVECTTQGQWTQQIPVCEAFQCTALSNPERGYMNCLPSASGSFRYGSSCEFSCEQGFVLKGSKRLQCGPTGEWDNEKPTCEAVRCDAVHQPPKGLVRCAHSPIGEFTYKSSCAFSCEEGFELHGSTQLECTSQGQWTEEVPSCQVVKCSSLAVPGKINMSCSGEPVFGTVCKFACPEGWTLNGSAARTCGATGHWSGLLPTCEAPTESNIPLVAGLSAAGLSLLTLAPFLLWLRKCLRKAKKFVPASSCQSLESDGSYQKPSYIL
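Assay system: HUVEC primary endothelial cells. Input: 3,000 HUVEC seeded per well. Doses: one compound dose added by pin transfer. Read-out basis: % PE-positive cells. Benchmarks: TNF-alpha high, DMSO low. Detection: immunofluorescence imaging. Buffer or medium: EGM-2, gelatin.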
FGF22 binding-1 – FGF22 (human) thermal shift binding; Q9HCT0; activity (Tm shift, normalised), % at 9.99 µM; recombinant FGF22 thermal shift, SYPRO orange fluorescence; percent of sucrose octasulfate shift, DMSO zero; 1.5% of 340,000 active;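 active = mean Tm shift, scaled 0 neutral to 100 positive control, at about 1.3% or above, every replicate too, limit read from the data; inconclusive = no clear call, values can overlap the other calls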
DENV2 CPE rescue – DENV2-induced cell death inhibition; DENV2-infected cells, cytopathic effect rescue, plate reader; CPE inhibition, % at 9.99 µM; 1.7% of 350,000 active; in the data active = CPE inhibition above about 20%, passing the limit was not always enough; inconclusive = no clear call, values can overlap the other calls; tested in BHK-21 cells;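 also: 0% = median of neutral control wells and 100% = median of positive control wells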
F508del corr – CFTR F508del correction in bronchial cells; CFBE cells, YFP halide quenching; stimulated with forskolin plus potentiator P3; % fluorescence drop versus neutral controls; 0.36% of 350,000 active; activity (quench increase), % at 7.58 µM;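 active = mean added fluorescence quench of at least 8% versus neutral control, with both replicates also reaching 8%; inconclusive = only one of the mean or replicate conditions met; inactive = mean below 8% and not both replicates reaching 8%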;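 also: cells transiently co-express mutant CFTR-F508del with the halide-sensitive YFP; corrector assay measuring rescue of mutant channel to the surface after 24 h compound exposure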
FGF22 binding-2 – binds human FGF22 shifting its melting temperature; thermal shift activity, °C (ΔTm) at 38 µM; recombinant FGF22 thermal shift, SYPRO orange fluorescence; 2% of 1,000 active; shares compounds with FGF22 binding-1;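 active = fitted rise in melting shift crosses a set limit at or below the top valid dose tested; inconclusive = flat fit at mid-level activity, or a poor quality fit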
SYPRO no-protein – counter-screen for FGF22 binders: compound-only thermal shift, no protein; shares compounds with FGF22 binding-1; compound-only SYPRO orange thermal shift counter-screen; AC50, µM (top dose mostly 38 µM); 2% of 1,000 active; AID 743019;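 active = rising signal whose fitted curve reaches the 0.54 level within the top valid dose, showing a melting point, actives reach about 13 µM in these data; inactive = the rest, including activity in the opposite direction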; also: value is where the raw curve crosses a fixed level and not half-maximal
* marks the source's active call; other numbers are inactive results; i = inactive; u = inconclusive; x = no result shown; ! = not active in a repeat; [ ] = dose if it differs, or a comment.

SMILES | ERAP1 inh | E-selectin induc | FGF22 binding-1 | DENV2 CPE rescue | F508del corr | FGF22 binding-2 | SYPRO no-protein
COc1ccc(C(=O)Nc2cc(Cl)ccc2N2CCOCC2)cc1S(=O)(=O)N1CCOCC1 | -1 | 0 | 0 | -2 | 2 | x | x
CC1C(=O)Nc2ccc(S(=O)(=O)NCCc3ccc(Cl)cc3)cc2NC1=O (stereo unspecified) | -2 | x | 1.6* | -12 | 2 | -0.37 | i
CNC(=O)C[C@@H]1CC[C@@H]2[C@H](COc3ccc(NC(=O)c4cccc(F)c4)cc3C(=O)N2C)O1 | -1 | 0 | 16*! | 2 | -2 | 0 | i
O=C(O)c1ccc(NC(=O)c2cccc(S(=O)(=O)Nc3ccc(C(=O)O)cc3)c2)cc1 | 0 | 0 | 2.1* | 7 | 0 | 0.22 | i
OC[C@@H]1[C@H](c2ccc(Br)cc2)[C@@H]2CN(Cc3cncnc3)CCCCN12 | -1 | 0 | 2.4* | 5 | -1 | 0.059[42 µM] | i
O=C(Cn1c(-c2ccccc2)c[n+]2ccsc12)c1ccccc1 | -2 | x | 0 | -7 | -1 | x | x
CN1CCN(C(=O)C[C@@H]2CC[C@H]3[C@@H](COC[C@H](O)CN3CC3CCCCC3)O2)CC1 | 1 | x | 24* | -13 | 4 | 0.1 | i
COc1ccc(S(=O)(=O)Nc2ccc3c(c2)CC(=O)N([C@@H](C)CO)C[C@H](C)[C@@H](CN(C)C(=O)Nc2ccc(F)cc2)O3)cc1 | x | 4 | 0 | -3 | -2 | x | x
COc1ccc2c3c([nH]c2c1)[C@H](CO)N(C(=O)Nc1ccc(F)cc1)CC31CCN(S(=O)(=O)c2cccs2)CC1 | 1 | 0 | 16* | -8 | 4 | 0.032[42 µM] | i
CCc1ccc(NC(=O)NNC(=O)CCc2ccccc2)cc1 | 1 | 0 | 0 | 8 | -2 | x | x
COCCNC(=O)/C(C#N)=C/c1cccc(/C=C(\C#N)C(=O)NCCOC)c1 | 0 | x | 0 | 11 | -2 | x | x
CCC(CC)CN1CCC(CN2C(=O)C(=O)NC[C@@H]2CC(C)C)CC1 | -1 | 0 | 1.9* | 5 | -1 | x | i
COc1ccc(NC(=O)N2CC3(C2)CN(CC2CC2)[C@@H](CO)c2c3c3ccc(OC)cc3n2C)cc1 | -2 | 0 | 0 | -12 | 1 | x | x
COc1cccc(N(CC(=O)Nc2cccnc2)S(C)(=O)=O)c1 | 2 | x | 43 | 5 | 3 | x | x
C[C@H](CO)N1C[C@H](C)[C@@H](CN(C)C(=O)NC2CCCC2)Oc2ncc(C#CC3CCCCC3)cc2C1=O | -5 | 1 | 0 | 17 | 2 | x | x
C[C@H]1CN([C@@H](C)CO)C(=O)c2cc(NS(=O)(=O)c3ccccc3)ccc2O[C@@H]1CN(C)C | 0 | x | 1.4* | 0 | 0 | 0.038 | i
COc1ccccc1-c1ccc([C@@H]2[C@@H](CO)N3CCCCN(S(=O)(=O)c4cn(C)cn4)C[C@@H]23)cc1 | -1 | 0 | 0 | u | 2 | x | x
COc1cccc(S(=O)(=O)N2CCC3(CC2)CN(C(=O)Nc2ccc(F)cc2)[C@H](CO)c2[nH]c4cc(OC)ccc4c23)c1 | 4 | -1 | 0 | -4 | 0 | x | x
CCCNC(=O)N(C)C[C@@H]1Oc2ncc(C3=CCCCC3)cc2C(=O)N([C@H](C)CO)C[C@@H]1C | 4 | 0 | 0 | -7 | 2 | x | x
CCc1cccc(NS(=O)(=O)c2ccc3c(c2)NC(=O)CC(=O)N3)c1 | 7 | x | 1.7* | 4 | 0 | 0.08 | i
CCN(C(=O)COc1ccc2ccc(=O)oc2c1)C1CCCCC1 | 1 | -1 | 0 | u | 18* | x | x
CC=Cc1ccc2n(c1=O)C[C@H]1[C@H](CO)[C@@H](C(=O)NCc3ccccc3)N(CC)[C@@H]21 (mixture of isomers) | -1 | -1 | x | 14 | 0 | x | x
C[C@H](CO)N1C[C@H](C)[C@@H](CN(C)C(=O)OCc2ccccc2)OCc2cn(nn2)CCCC1=O | -3 | x | 17*! | 4 | -4 | 0.091 | i
Cc1ccc(N(C(=O)c2csnn2)C(C(=O)NC2CCCC2)c2ccccn2)c(C)c1 (stereo unspecified) | -1 | x | 1.6* | 12 | 2 | 0.21 | i
COc1cc(CCC(=O)OCC(=O)Nc2ccc(C)cc2Br)cc(OC)c1OC | -3 | 17 | 28* | -3 | -2 | 0.003 | i
SMILES | ERAP1 inh | E-selectin induc | FGF22 binding-1 | DENV2 CPE rescue | F508del corr | FGF22 binding-2 | SYPRO no-protein
C[C@@H]1CN([C@@H](C)CO)C(=O)c2cc(-c3ccc(F)cc3)cnc2O[C@@H]1CN(C)CC1CC1 | 0 | -1 | 0 | 6 | -7 | x | x
COc1cccc(NC(=O)N[C@H]2C=C[C@@H](CC(=O)N3CCN(C)CC3)O[C@H]2CO)c1 | 1 | -1 | 2.3* | 3 | 1 | 0.12[42 µM] | i
O=C(COC(=O)CSc1ccc([N+](=O)[O-])cc1)NCCC1=CCCCC1 | 4 | -2 | 5.5* | 2 | 3 | 0.16 | i
CCOc1ncccc1C(=O)OCC(=O)NC1CCCCC1 | 0 | x | 0 | -6 | -2 | x | x
C[C@@H]1CN([C@@H](C)CO)C(=O)c2cc(NS(C)(=O)=O)ccc2O[C@@H]1CN(C)Cc1ccc2c(c1)OCO2 | 3 | 0 | 1.9* | 6 | 2 | -0.12 | i
C[C@@H]1CCCCO[C@@H](CN(C)C(=O)Nc2cccc3ccccc23)[C@H](C)CN([C@H](C)CO)C(=O)c2cc(NS(=O)(=O)c3ccc(Cl)cc3)ccc2O1 | -1 | x | 2.1* | -4 | 6 | x | x
Cc1ccc(S(=O)(=O)N(C)c2ccc(OC(=O)COc3ccccc3)cc2)cc1 | -1 | 1 | 15* | -5 | -2 | 0.1 | i
O=c1[nH]c2cc3c(cc2cc1CN(Cc1ccco1)C(=S)NCC1CCCO1)OCCO3 (stereo unspecified) | 5 | x | 42 | 15 | 6 | x | x
Oc1c(CN2CCOCC2)cc(CN2CCOCC2)c(O)c1O | 23 | 0 | 1.4* | 6 | 1 | 0.096 | i
CC(=O)N(C)C[C@@H]1Oc2cc(C#Cc3cccnc3)ccc2S(=O)(=O)N([C@H](C)CO)C[C@@H]1C | 0 | 1 | 0 | 2 | 0 | x | x
C[C@H]1CN([C@@H](C)CO)S(=O)(=O)c2ccc(C#CC3CC3)cc2O[C@@H]1CN(C)Cc1cncnc1 | x | 1 | x | x | 0 | x | x
CO[C@@H]1CN(C)C(=O)c2ccc(NS(=O)(=O)c3ccc(Oc4ccccc4)cc3)cc2OC[C@H](C)NC[C@@H]1C | -2 | 0 | 1.2* | -1 | 2 | 0.17[42 µM] | i
CN(C)CC(=O)Nc1ccc2c(c1)[C@@H]1C[C@H](CC(=O)N(C)C)O[C@@H](CO)[C@@H]1O2 | -1 | 0 | 2.3* | 11 | 1 | 0.12 | i
C[C@@H]1CCCCO[C@H](CN(C)Cc2ccc3c(c2)OCO3)[C@H](C)CN([C@H](C)CO)C(=O)c2cc(NS(=O)(=O)c3ccc(F)cc3)ccc2O1 | 0 | x | x | -2 | 2 | x | x
